This is an account of results in the M2OR odorant receptor database.
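Further: active if original authors judged signal statistically different from baseline.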

The first test concerns the target T1, OR2H2 (Homo sapiens) (UniProt O95918).
T1 sequence (whole entry): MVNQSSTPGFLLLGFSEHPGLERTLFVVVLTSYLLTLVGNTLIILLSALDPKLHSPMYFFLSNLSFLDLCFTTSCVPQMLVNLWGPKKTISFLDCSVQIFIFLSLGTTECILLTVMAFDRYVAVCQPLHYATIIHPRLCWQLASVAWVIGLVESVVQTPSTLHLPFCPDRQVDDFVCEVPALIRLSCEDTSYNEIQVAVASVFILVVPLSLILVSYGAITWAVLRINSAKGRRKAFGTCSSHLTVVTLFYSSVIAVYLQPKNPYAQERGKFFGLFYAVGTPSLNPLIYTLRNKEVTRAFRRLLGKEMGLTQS
The following applies: stereoisomer not certain. A digest of the protocol: (§1)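 Each receptor–molecule pair is labelled responsive or non-responsive (inactive) according to whether the original authors judged the measured signal statistically different from baseline. The data were taken from the main text and supplementary material of published papers and checked for typos and inconsistencies. Assay methods differed by source, with transient luciferase assays in mammalian cell lines being common.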
As for `C=CCOC(=O)Cc1ccccc1`, the “odorant receptor agonist call” value was “inactive”. The same measure, in the same setting: the same measure for `O=CC=Cc1ccccc1`: “inactive”. `Cc1c([N+](=O)[O-])c(C)c([N+](=O)[O-])c(C(C)(C)C)c1[N+](=O)[O-]`: the “odorant receptor agonist call” value was “inactive”.

In another test the target is T2, OR2J2 (Homo sapiens) (UniProt O76002).
T2 sequence (whole entry): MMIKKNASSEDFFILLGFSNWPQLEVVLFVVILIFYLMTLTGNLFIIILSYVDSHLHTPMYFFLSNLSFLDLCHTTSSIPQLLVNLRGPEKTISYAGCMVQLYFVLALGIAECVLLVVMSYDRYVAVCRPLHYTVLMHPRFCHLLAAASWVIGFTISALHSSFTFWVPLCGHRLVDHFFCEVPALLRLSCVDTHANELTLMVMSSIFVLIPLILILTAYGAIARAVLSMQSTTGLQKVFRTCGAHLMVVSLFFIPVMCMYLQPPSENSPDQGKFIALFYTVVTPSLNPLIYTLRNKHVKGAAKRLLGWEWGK
The settings on record: stereoisomer not certain. A digest of the protocol: as §1
Regarding `CCC1CCC(=O)O1` (stereo unspecified), the “odorant receptor agonist call” value is “inactive”.

As to `C=CCOC(=O)Cc1ccccc1`, the “odorant receptor agonist call” value is “inactive”. The same measure, in the same setting: the same measure for `O=c1cc(O)c2ccccc2o1`: “inactive”; for `Cc1c([N+](=O)[O-])c(C)c([N+](=O)[O-])c(C(C)(C)C)c1[N+](=O)[O-]`: “inactive”.

In the case of `C=CCc1ccccc1`, the “odorant receptor agonist call” value was “inactive”.

The target of the next test is T3, OR2J3 (Homo sapiens) (UniProt O76001).
T3 sequence (whole entry): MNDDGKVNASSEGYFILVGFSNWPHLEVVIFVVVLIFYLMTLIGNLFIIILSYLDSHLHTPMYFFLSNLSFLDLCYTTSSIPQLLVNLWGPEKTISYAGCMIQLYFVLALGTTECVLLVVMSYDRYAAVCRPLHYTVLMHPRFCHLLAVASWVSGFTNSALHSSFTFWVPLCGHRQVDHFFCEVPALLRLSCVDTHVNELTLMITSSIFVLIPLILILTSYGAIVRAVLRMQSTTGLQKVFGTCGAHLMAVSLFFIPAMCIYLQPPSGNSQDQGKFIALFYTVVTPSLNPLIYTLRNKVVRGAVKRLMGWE
The settings on record: stereoisomer not certain. A digest of the protocol:
as §1
`C=CCOC(=O)Cc1ccccc1`: the “odorant receptor agonist call” value is “inactive”.

On to `O=CC=Cc1ccccc1`, for which the “odorant receptor agonist call” value was “active”. Take `Cc1c([N+](=O)[O-])c(C)c([N+](=O)[O-])c(C(C)(C)C)c1[N+](=O)[O-]`: the “odorant receptor agonist call” value was “active”.
